Data published in ChEMBL document CHEMBL1629712, “Design, synthesis and discovery of 5-hydroxyaurone derivatives as growth inhibitors against HUVEC and some cancer cell lines” (Eur J Med Chem, 2010).

Columns and labels:
[1] = tested on: MCF7; assay: Antiproliferative activity against human MCF7 cells after 96 hrs by MTT assay; details: MCF7, 96 h
[2] = tested on: A549; assay: Antiproliferative activity against human A549 cells after 96 hrs by MTT assay; format: functional, cell-based; details: A549, 96 h
Procedure, shortened: (§1)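 MTT viability. Seeding was 1000 cells/well for HUVEC, 1500 for MCF-7 and CCC-HPF-1, and 2000 for A549. After 20 h attachment, compound or carrier was added from 2% DMSO/PBS stocks (final DMSO 0.1%), in triplicate per concentration.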

[3] = tested on: HUVEC; assay: Antiangiogenic activity in HUVEC after 96 hrs by MTT assay; format: functional, cell-based; details: Homo sapiens; procedure, shortened: as §1
[4] = Antiproliferative activity against human CCC-HPF1 cells after 96 hrs by MTT assay; format: cell-based; procedure, shortened: as §1
[5] = Selectivity ratio of CC50 for human CCC-HPF1 cells to IC50 for HUVEC; format: ADME, cell-based; details: CCC-HPF1 cells versus HUVEC, read-out: Ratio CC50/IC50

SMILES	IC50 [1] [µM]	IC50 [2] [µM]	IC50 [3] [µM]	CC50 at 96 h [4] [µM]	selectivity ratio [5]
CO[C@@H]1[C@H](OC(=O)/C=C/C=C/C=C/C=C/C(=O)O)CC[C@]2(CO2)[C@H]1[C@@]1(C)O[C@@H]1CC=C(C)C [FUMAGILLIN]	≥ 50	≥ 50	0.0089		
CN(C)c1ccc(/C=C2\Oc3ccc(O)cc3C2=O)cc1	10.1	18.7	1.35	25.1	20
